Compound activity as filed in PubChem.
In the library only some 1.7% were active in any assay of this set; here they are far more common.
Neddyl block – blocks human cullin neddylation | P61081+Q13564 | TR-FRET cullin neddylation, biochemical | inhibition, % at 25 µM | actives 0.58% (n = 360,000) | AID 651699; in the data active means inhibition above about 36%
Arr AP2 block – blocks beta-arrestin peptide binding to AP2 adaptin | FITC-arrestin peptide / GST-AP2 beads, flow cytometry; AP2 beta2 appendage carries R879A mutation | inhibition, % at 10 µM | actives 0.31% (n = 340,000) | AID 504490;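 active means inhibition above a set limit, near 3 SD of compounds lacking own fluorescence, cut at about 54% in these data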
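test system = AP2 appendage R879A on GSH beads | buffer or medium = PBS plus Tween 20 (0.05%) and BSA (0.1%) | incubation = 12 min plus 1 h, RT | detection = bead flow cytometry, FITC channel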
DSG3 Ab inh – human desmoglein-3 autoantibody binding inhibition | actives 0.48% (n = 310,000) | AID 588358 | P32926 | binding (percent of control), % at 10 µM | DSG3-coupled beads, scFv-anti-DSG3-GFP binding, flow cytometry; active compounds read low;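 active means binding more than 3 SD below its plate's average and above zero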;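 further: hits lower antibody fragment binding to DSG3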
Target sequence (P32926 whole entry, looked up, the tested form may be a part): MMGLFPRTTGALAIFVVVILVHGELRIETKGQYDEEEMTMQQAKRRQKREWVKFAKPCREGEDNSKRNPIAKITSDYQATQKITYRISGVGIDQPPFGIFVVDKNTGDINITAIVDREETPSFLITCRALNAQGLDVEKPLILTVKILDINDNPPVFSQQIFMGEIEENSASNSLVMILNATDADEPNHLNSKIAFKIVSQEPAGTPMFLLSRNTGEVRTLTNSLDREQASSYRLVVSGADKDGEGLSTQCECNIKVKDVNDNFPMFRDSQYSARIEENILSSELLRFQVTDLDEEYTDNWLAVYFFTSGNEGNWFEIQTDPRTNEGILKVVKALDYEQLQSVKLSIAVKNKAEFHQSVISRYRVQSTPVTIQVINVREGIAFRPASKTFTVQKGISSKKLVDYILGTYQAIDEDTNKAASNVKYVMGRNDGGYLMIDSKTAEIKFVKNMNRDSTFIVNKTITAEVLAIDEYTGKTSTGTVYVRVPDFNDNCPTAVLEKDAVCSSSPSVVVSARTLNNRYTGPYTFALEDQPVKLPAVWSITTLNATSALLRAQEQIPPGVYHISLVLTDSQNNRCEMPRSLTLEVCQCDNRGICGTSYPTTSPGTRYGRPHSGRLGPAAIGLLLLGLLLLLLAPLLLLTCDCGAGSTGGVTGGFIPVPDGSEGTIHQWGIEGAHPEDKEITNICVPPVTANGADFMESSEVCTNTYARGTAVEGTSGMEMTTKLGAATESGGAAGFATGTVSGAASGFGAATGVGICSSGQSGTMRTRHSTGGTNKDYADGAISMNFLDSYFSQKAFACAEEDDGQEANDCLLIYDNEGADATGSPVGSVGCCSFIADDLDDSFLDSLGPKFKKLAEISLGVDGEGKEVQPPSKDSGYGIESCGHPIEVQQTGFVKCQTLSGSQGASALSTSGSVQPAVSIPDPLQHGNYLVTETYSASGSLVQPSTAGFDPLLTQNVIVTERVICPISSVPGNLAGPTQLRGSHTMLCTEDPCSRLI
Efflux pump inh – blocks antifungal efflux pumps in multiplex yeast assay; actives 0.44% (n = 330,000); AID 485275; S. cerevisiae Candida pump triplex, Nile Red efflux; inhibition, % at 10 µM;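 active means plate passing quality check with inhibition over a set limit, or well fluorescence over plate mean plus 4 SD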;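 further: Nile Red retained in pooled yeast measured as flow cytometry median fluorescence; higher means more Nile Red kept so more efflux inhibition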
A number is an active result; – = inactive; ? = inconclusive; · = no result shown; ! = not confirmed by another sample.

SMILES	Neddyl block	Arr AP2 block	DSG3 Ab inh	Efflux pump inh
C/C(=N\Nc1ccccc1[N+](=O)[O-])c1ccccc1O	–	–	–	–
COC(=O)C1=C(C)NC(C)=C(C(=O)OC)C1C(=O)OCC(=O)N1c2ccccc2CC1C (centres undefined)	46!	–	–	–
COc1ccc(-c2nc3cnccn3c2NCc2ccccc2)cc1SC1CCCCC1	·	–	–	–
CCc1nnc(NC(=O)CSc2nnc3c(n2)[nH]c2ccccc23)s1	–	–	32	–
CCCCNS(=O)(=O)c1cccc(NC(=O)[C@H]2C[C@H](O)[C@@H](CO)O2)c1	–	·	·	·
N#CCC(=O)Nc1ccc(C(=O)OCC(=O)Nc2ccc3ccccc3c2)cc1	–	–	–	–
COc1ccc(N=C2S/C(=C\c3ccc(N4CCOCC4)o3)C(=O)N2CCc2c[nH]c3ccccc23)cc1	–	–	–	–
COc1cc(N=c2ssnc2Cl)cc(OC)c1	–	–	62	–
O=C(/C=C/c1cccc([N+](=O)[O-])c1)OC1CCCCC1=O (centres undefined)	–	–	–	–
CCSc1nnc(NC(=O)CSc2nnc(CNC(=O)c3ccc(OC)cc3)o2)s1	–	–	-2.6	–
O=c1c2ccccc2oc2ccc(-c3ccc4[nH]ccc4c3)cc12	–	–	–	–
COC1=C(NCc2ccc3c(c2)OCO3)C(=O)C(OC)=C(NCc2ccc3c(c2)OCO3)C1=O	–	–	-15	·
CC(NC(=O)c1ccccc1O)c1ccccc1 (centres undefined)	46.3	–	–	–
CCCCCCSc1cc(-c2nc3cnccn3c2NCc2ccccc2)ccc1OC	·	·	–	0.8
N=c1c(C(=O)NCCc2ccccc2)cc2c(=O)n3ccccc3nc2n1Cc1ccco1	·	–	·	–
C/C(Cc1ccccc1)=N\NC(=O)CNC(=O)c1ccccc1F	–	–	·	–
COc1ccc(-c2cc(C(=O)N3CCCCC3)c3ccccc3n2)cc1OC	54	–	–	–
CCN(CC)CC#CCC(C)(c1ccccc1)c1ccccc1	–	–	–	–
COc1ccc(-c2cc(C(=O)N3CCN(c4ncccn4)CC3)c3ccccc3n2)cc1OC	51	–	?	–
COc1ccccc1NS(=O)(=O)c1cccc(C(=O)N/N=C/c2cn(-c3ccccc3)nc2-c2ccccc2)c1	38	–	–	–
O=C1c2c(O)cccc2Cc2cccc(O)c21	–	–	64	–
O=C(CCN1CCN(c2ccccc2)CC1)N/N=C/c1ccccc1O	42	–	–	–
Cc1cc(C)n(CCNS(=O)(=O)c2ccc(C)c(C)c2)n1	–	–	–	–
CCN(CC)c1ccc(/C=N/NC(=S)NCc2ccccc2)cc1	·	–	–	–
COCc1cc(C)nc2sc(C(=O)N3CCCC3)c(N)c12	–	–	–	–
SMILES	Neddyl block	Arr AP2 block	DSG3 Ab inh	Efflux pump inh
COc1ccccc1CCc1nnc(CCC(=O)NC(C)Cc2ccsc2)o1 (centres undefined)	–	–	8.6	–
CO/N=C(/COc1ccc(F)cc1)c1ccc(OC)cc1	–	–	72	–
COc1ccc(CCNC(=O)Nc2nc(C(N)C3CCCCC3)cs2)cc1OC (centres undefined)	–	·	·	·
Cc1cc2c(c(C)nn2-c2ccccc2)c(=O)o1	–	–	·	–
C=Cc1c(C)c2cc3[nH]c(cc4nc(cc5nc(cc1[nH]2)C(C)=C5CCC(=O)O)C(CCC(=O)O)=C4C)c(C)c3C=C	–	–	25!	–
CCC(C(=O)NCCCN1CCCC1=O)n1c2ccccc2c2nc(=O)cc(C)n21 (centres undefined)	–	–	·	–
COc1ccc(NC(=O)c2c3c(nc4ccccc24)CCC3)cc1S(=O)(=O)N1CCOCC1	–	–	–	–
Cc1ccc2nc(SCc3ccccc3)c(C=O)c(=O)n2c1	–	–	53	–
O=S(=O)(c1ccc2c(c1)OCCO2)N1CCN(Cc2ccc3c(c2)OCO3)CC1	–	–	–	–
Cn1nc(C(=O)OCC(=O)c2ccc(Cl)cc2)c2ccccc2c1=O	–	–	–	–
O=C(CCNS(=O)(=O)c1ccc(OC(F)(F)F)cc1)NC1CC1	–	–	–	–
COc1cc(C(=O)OCC(=O)NC2CCS(=O)(=O)C2)ccc1OCc1c(C)noc1C (centres undefined)	–	–	–	–
CN(C(=O)COC(=O)CSc1ccc([N+](=O)[O-])cc1)c1ccccc1	–	–	–	–
COc1ccc(S(=O)(=O)Nc2nc3ccccc3nc2NCC2CCCO2)cc1 (centres undefined)	–	–	–	–
COCCCNc1nc2ccccc2nc1NS(=O)(=O)c1ccc(C)c(C)c1	42.4	–	–	–
COc1ccc(CCn2c(NN)nc3c2c(=O)[nH]c(=O)n3C)cc1	–	–	79	–
COCCn1c(C)cc(/C=N/NC(=O)c2cc3ccccc3cc2O)c1C	50.5	–	–	–
C=CCn1c(N2CCN(c3ccc(OC)cc3)CC2)nc2c1c(=O)[nH]c(=O)n2C	–	–	-12	–
CN(Cc1cn(-c2ccccc2)nc1-c1ccc(Cl)cc1)C(=O)CCC(=O)O	–	–	–	–
Cn1c(N)c(C(=O)COC(=O)C2Cc3ccccc3CN2S(C)(=O)=O)c(=O)n(C)c1=O (centres undefined)	–	·	76	·
O=C(COC(=O)c1ccc(S(=O)(=O)N2CCc3ccccc3C2)cc1)NC1CCS(=O)(=O)C1 (centres undefined)	–	–	67	–
Cc1ccnc(NCc2cc(Cl)cc(Cl)c2O)c1	–	·	–	·
Cn1c(O)c(/C=N/NC(=O)c2cc3ccccc3cc2O)c2ccccc21	·	–	–	–
O=C(CNC(=O)c1cncc(Br)c1)Nc1ccc(F)c(F)c1F	–	–	–	–
Oc1ccccc1-c1nc2c3ccccc3c3ccccc3c2[nH]1	·	–	–	–
SMILES	Neddyl block	Arr AP2 block	DSG3 Ab inh	Efflux pump inh
Nc1c(C(=O)Nc2cccc(F)c2)nnn1-c1cccc(C(F)(F)F)c1	–	–	93	–
CCOc1ccc(N(CC(=O)NCc2ccc(Cl)cc2)S(=O)(=O)c2ccccc2)cc1	–	–	-57	–
O=C(O)c1cc(-c2ccc(/C=C3\NC(=O)N(c4ccccc4)C3=O)o2)ccc1Cl	43	–	–	–
COC(=O)c1ccc(CNC(=O)COC(=O)/C=C/c2cc(OC)c(OC)c(OC)c2)cc1	–	–	61	–
CC(=O)Nc1cccc(NS(=O)(=O)Cc2ccc(Cl)cc2)c1	–	–	–	–
N#CC1=C(N)Oc2cc3ccccc3cc2C1c1cccnc1 (centres undefined)	–	–	–	–
c1ccc(-c2nc3cc4ccccc4cc3[nH]2)nc1	44	–	·	–
N#C/C(=C\c1ccc(OCc2ccccc2)cc1)C(=O)Nc1ccc(C(=O)O)cc1	·	·	·	–
Cc1ccc2cc(-c3noc(C4CCCCC4)n3)c(=O)[nH]c2c1	–	–	-18	–
NC(=O)C1CCN(c2nc(-c3ccc(Br)cc3)cs2)CC1	–	–	58	–
COc1ccc(CC(=O)Nc2ccc(/C(C)=N/NC(=O)c3cccc([N+](=O)[O-])c3)cc2)cc1	–	–	78	–
CCOc1cccc(-c2nn(-c3ccccc3)cc2/C=C(/C#N)C(=O)NCCCn2ccnc2)c1	–	–	97	–
COC(=O)c1c(NC(=O)c2ccccc2OC)sc(C(=O)N2CCOCC2)c1C	–	–	·	–
CC(Oc1ccc(Br)cc1)C(=O)NCC1(N2CCCCC2)CCCCC1 (centres undefined)	–	–	–	–
